ChEMBL document CHEMBL1129282, “High-affinity partial agonist imidazo[1,5-a]quinoxaline amides, carbamates, and ureas at the gamma-aminobutyric acid A/benzodiazepine receptor complex” (J Med Chem, 1996)
Activity calls are given as the source filed them.

How the values were obtained:
[1] = biological target: T1, GABA A receptor alpha-6/beta-2/gamma-2 (Homo sapiens, UniProt P18507+P47870+Q16445); test: Displacement of [3H]-Ro-15-4513 from GABA-A receptor alpha-6-beta-2-gamma-2 subunits expressed in Sf9 cells
Outline: (§1)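 Membranes from Sf-9 cells infected (MOI 3) with baculoviruses for α1, α3 or α6 plus β2 and γ2 subunits, harvested 60 h postinfection. Binding in normal saline with 6 nM [3H]flunitrazepam (α1, α3) or [3H]Ro 15-4513 (α6), 50 µg membrane protein, varying test ligand. Incubated 60 min at 4 °C, filtered, scintillation counted.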

[2] = biological target: GABA-A receptor; anion channel (Rattus norvegicus) (UniProt O09028+P15431+P18506+P18508+P19969+P20236+P23574+P23576+P28471+P28473+P30191+P62813+P63079+P63138+Q91ZM7+Q9ES14); conditions: Brain, Brain membranes
[3] = biological target: T2, GABA-A receptor; alpha-1/beta-2/gamma-2 (Homo sapiens, UniProt P14867+P18507+P47870); test: (§2) Displacement of [3H]Flunitrazepam from GABA-A receptor alpha-1-beta-2-gamma-2 subunits expressed in Sf9 cells
T2 sequence (P14867 whole entry): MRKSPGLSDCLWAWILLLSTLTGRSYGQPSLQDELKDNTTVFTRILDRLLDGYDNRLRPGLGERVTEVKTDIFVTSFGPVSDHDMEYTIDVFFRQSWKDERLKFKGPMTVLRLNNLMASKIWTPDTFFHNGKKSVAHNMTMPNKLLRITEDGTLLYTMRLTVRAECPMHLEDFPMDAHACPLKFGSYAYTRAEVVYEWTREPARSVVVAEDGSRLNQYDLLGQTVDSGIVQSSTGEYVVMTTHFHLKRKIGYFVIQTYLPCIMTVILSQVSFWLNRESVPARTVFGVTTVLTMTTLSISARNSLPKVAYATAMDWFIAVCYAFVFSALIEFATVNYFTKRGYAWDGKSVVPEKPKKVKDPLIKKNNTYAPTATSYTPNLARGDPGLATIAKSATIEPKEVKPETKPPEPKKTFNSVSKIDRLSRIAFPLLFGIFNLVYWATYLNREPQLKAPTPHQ
T2 sequence (P47870 whole entry): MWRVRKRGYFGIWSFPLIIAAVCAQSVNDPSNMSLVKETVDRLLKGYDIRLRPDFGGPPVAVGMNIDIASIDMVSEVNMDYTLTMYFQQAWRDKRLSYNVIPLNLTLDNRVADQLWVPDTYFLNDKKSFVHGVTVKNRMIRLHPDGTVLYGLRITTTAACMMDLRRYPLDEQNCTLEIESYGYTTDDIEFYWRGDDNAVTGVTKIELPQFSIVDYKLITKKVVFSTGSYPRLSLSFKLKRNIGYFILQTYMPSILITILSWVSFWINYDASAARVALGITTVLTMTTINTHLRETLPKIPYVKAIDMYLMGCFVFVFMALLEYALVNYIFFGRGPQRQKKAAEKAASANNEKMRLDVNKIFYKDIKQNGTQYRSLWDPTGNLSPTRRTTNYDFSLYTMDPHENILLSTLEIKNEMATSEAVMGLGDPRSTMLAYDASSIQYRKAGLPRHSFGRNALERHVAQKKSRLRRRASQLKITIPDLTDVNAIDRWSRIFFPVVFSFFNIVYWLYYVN
T2 sequence (P18507 whole entry): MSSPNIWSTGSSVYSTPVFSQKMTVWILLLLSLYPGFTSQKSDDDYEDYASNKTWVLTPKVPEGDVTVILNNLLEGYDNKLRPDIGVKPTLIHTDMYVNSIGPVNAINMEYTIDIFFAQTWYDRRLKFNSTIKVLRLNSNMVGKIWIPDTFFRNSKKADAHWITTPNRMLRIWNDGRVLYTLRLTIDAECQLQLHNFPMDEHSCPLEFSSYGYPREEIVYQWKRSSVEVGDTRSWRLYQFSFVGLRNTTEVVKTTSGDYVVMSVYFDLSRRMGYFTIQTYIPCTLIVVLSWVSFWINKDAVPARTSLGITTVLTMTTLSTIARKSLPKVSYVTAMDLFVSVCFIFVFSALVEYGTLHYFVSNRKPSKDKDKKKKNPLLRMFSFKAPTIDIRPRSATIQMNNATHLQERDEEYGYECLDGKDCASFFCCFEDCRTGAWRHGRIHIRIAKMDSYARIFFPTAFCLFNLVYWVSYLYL

[4] = system: Rattus norvegicus; test: Antagonistic activity against metrazole-induced clonic convulsions in rat after ip injection; type: functional
[5] = system: Mus musculus; test: Ethanol potentiation activity was measured as loss of traction response in male CF-1 mice after oral administration; type: functional
[6] = system: Mus musculus; test: In vivo antagonistic activity against benzodiazepine in mice; type: functional
Outline: (§3)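 Male CF-1 mice injected ip simultaneously with triazolam 1 mg/kg and test compound starting at […], in 0.25% aqueous methyl cellulose. Loss of traction scored 15 min later. Absence of triazolam effect indicated antagonism; lower doses at 0.5 log intervals then tested to establish ED50.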

[7] = species on record: Rattus norvegicus; test: In vitro [36Cl]-uptake in rat cerebrocortical synaptoneurosomes; type: functional; design: unit not given here
Outline: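 Rat cerebrocortical synaptoneurosomes (1 mg protein) preincubated 5 min at 30 °C, then mixed with medium containing 0.2 µCi Na36Cl/mL, 118 mM NaCl, 5 mM KCl, 1.8 mM MgSO4, 20 mM Hepes/Tris pH 7.0, ± drug (methanol ≤0.4%). Uptake stopped after 5 s with ice-cold buffer, rapid filtration, four washes, radioactivity counted.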

[8] = biological target: GABA-A receptor; anion channel; test: Inhibition of [3H]flunitrazepam binding to GABA-A receptor of rat cortical membranes; type: cell membranes, Membrane
[9] = species on record: Mus musculus; test: Acute electroshock physical dependence activity was evaluated; IA=Inactive; type: functional, organism-based
Outline: (§4)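 Male CF-1 mice, 10/group, dosed sc twice daily (0800, and 1600 at twice the 0800 dose) for 3 days. 24 h after last dose, iv flumazenil 2.5 mg/kg in 5% aqueous N,N-dimethylacetamide. Electroshock seizure threshold (MA50) measured 5 min later versus saline-treated, flumazenil-injected controls. Compound scored active if threshold lowered beyond control interval.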

[10] = species on record: Mus musculus; test: Ethanol potentiation was measured against LORR; type: functional
Outline: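 Male CF-1 mice given 7.5 mL/kg 50% aqueous ethanol orally with test compound sc simultaneously (in 0.25% aqueous methyl cellulose). After 30 min, scored for loss of traction (hindlimb placement on wire within 10 s) and loss of righting reflex (no righting within 10 s). Six mice/dose; active compounds retested at several doses for ED50.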

[11] = biological target: T3, GABA A receptor alpha-3/beta-2/gamma-2 (Homo sapiens, UniProt P18507+P34903+P47870); test: (§5) Displacement of [3H]flunitrazepam from GABA-A receptor alpha-3-beta-2-gamma-2 subunits expressed in Sf9 cells; outline: as §1
T3 sequence (P47870 whole entry): T2 sequence (P47870 whole entry)
T3 sequence (P18507 whole entry): T2 sequence (P18507 whole entry)
T3 sequence (P34903 whole entry): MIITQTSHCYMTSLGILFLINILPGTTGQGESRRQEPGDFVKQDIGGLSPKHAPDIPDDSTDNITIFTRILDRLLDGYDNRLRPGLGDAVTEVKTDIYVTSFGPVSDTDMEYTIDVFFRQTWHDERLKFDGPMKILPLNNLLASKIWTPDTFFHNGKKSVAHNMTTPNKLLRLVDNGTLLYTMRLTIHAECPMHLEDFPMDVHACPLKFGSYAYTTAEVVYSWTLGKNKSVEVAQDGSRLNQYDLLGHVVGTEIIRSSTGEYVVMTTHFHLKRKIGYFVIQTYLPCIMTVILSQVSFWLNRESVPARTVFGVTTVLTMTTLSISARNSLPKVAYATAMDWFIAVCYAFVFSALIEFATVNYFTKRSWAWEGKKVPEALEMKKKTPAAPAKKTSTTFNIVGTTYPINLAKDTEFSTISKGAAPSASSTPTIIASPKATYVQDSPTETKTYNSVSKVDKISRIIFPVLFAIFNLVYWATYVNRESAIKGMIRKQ

[12] = biological target: T2, GABA-A receptor; alpha-1/beta-2/gamma-2; test: Displacement of [3H]flunitrazepam from GABA-A receptor alpha-1-beta-2-gamma-2 subunits expressed in Sf9 cells; outline: as §1
[13] = biological target: GABA-A receptor alpha-1/beta-2/gamma-2 (Homo sapiens); test: Binding affinity towards [3H]Fnz in alpha-1-beta-2-gamma-2 subtype was measured
[14] = species on record: Mus musculus; test: Acute electroshock physical dependence activity was evaluated; A=Active; type: functional, organism-based; outline: as §4
[15] = system: Mus musculus; test: In vivo antagonistic activity against benzodiazepine in mice after ip administration; type: functional; outline: as §3
[16] = system: Mus musculus; test: Ethanol potentiation activity was measured as loss of righting reflex in male CF-1 mice after oral administration; type: functional
[17] = biological target: T3, GABA A receptor alpha-3/beta-2/gamma-2; test: as §5; remark: listed apart in the source
Outline: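 Sf-9 cells were co-infected with baculoviruses for α3, β2 and γ2 subunits at MOI 3 and harvested 60 h postinfection to prepare membranes. Binding used 6 nM [3H]flunitrazepam, 50 µg membrane protein and varying test ligand concentrations in normal saline (NaCl/KCl/MgCl2/CaCl2/Hepes, pH 7.2). Incubation ran 60 min at 4 °C, followed by glass-fibre filtration, four cold-saline washes and scintillation counting.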

[18] = biological target: T2, GABA-A receptor; alpha-1/beta-2/gamma-2; test: as §2; design: species or system insect
Outline: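 Equilibrium competition binding on membranes from Sf-9 cells co-infected (MOI 3) with baculoviruses for α1, β2 and γ2 subunits, harvested 60 h postinfection. Assay in normal saline with 6 nM [3H]flunitrazepam, 50 µg membrane protein and varying test ligand concentrations. Incubated 60 min at 4 °C, filtered over glass fiber, washed four times with cold saline, then scintillation counted.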

[19] = biological target: T1, GABA A receptor alpha-6/beta-2/gamma-2; test: Displacement of [3H]Ro-154513 from GABA-A receptor alpha-6-beta-2-gamma-2 subunits expressed in Sf9 cells; outline: as §1
[20] = system: Mus musculus; test: Acute electroshock physical dependence activity was evaluated; A=Active at 15 mg/Kg; type: functional, organism-based

T1 sequence (Q16445 whole entry, one chain of several): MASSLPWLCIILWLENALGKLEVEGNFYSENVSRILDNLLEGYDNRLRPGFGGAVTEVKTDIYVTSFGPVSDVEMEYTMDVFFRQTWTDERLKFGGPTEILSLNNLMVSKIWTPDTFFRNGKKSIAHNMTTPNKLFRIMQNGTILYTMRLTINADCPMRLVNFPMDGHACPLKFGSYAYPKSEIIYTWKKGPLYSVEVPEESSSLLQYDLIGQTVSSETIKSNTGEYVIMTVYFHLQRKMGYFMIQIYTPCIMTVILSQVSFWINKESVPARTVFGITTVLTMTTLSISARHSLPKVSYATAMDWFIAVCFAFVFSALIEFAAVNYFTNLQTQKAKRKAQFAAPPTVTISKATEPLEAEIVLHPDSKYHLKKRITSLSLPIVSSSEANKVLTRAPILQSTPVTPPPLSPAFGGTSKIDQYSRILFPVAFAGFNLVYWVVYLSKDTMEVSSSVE

Work on `O=C(c1ccccc1)N1Cc2c(-c3noc(C4CC4)n3)ncn2-c2ccccc21` yielded a Ki [1] of 1140 nM, a [35S] TBPS shift [2] of 0.54 and a Ki [3] of 0.3 nM. It also gave an ED50 [4] of 42 mg/kg.

`CC(C)n1c(=O)c2c(-c3noc(C4CC4)n3)ncn2c2ccccc21` [PANADIPLON] showed an ED50 [5] of 6.6 mg/kg, a Ki [1] of 603 nM and an ED50 [6] of 1.7 mg/kg. The 36Cl- uptake [7] was 0.04, the Ki [8] was 1.6 nM and the Activity [9] was “inactive”. The ED50 [10] was > 30 mg/kg, the Ki [11] was 5.7 nM and the [35S] TBPS shift [2] was 0.06. It also gave a Ki [3] of 3.5 nM and an ED50 [4] of 1.6 mg/kg.

For `O=C(N1CCOCC1)N1Cc2c(-c3noc(C4CC4)n3)ncn2-c2ccc(Cl)cc21`, the 36Cl- uptake [7] was 1, the Ki [8] was 2.3 nM and the Ki [12] was 0.22 nM. It also gave a [35S] TBPS shift [2] of 0.71 and a Ki [13] of 2 nM.

In the case of `O=C(N1CCOCC1)N1Cc2c(-c3noc(C4CC4)n3)ncn2-c2ccc(F)cc21`, the ED50 [5] is reported as 2 mg/kg, the 36Cl- uptake [7] is reported as 1.1 and the Ki [8] is reported as 0.68 nM. For the same compound, the A [14] was “Active”, the ED50 [15] was 1 mg/kg and the Ki [11] was 0.7 nM. The [35S] TBPS shift [2] was 0.96, the ED50 [16] was > 30 mg/kg and the Ki [3] was 0.3 nM. For the same compound, the ED50 [4] was 6.2 mg/kg.

Work on `CN(C)C(=O)N1Cc2c(-c3noc(C4CC4)n3)ncn2-c2ccccc21` [PNU-91571] yielded an ED50 [5] of 27 mg/kg, a 36Cl- uptake [7] of 0.68 and a Ki [8] of 1 nM. For the same compound, the Activity [9] was “inactive”, the ED50 [15] was 1 mg/kg and the Ki [12] was 1.7 nM. The Ki [17] was 3.5 nM, the [35S] TBPS shift [2] was 0.69 and the ED50 [16] was > 30 mg/kg. For the same compound, the ED50 [4] was 21 mg/kg.

`O=C(N1CCOCC1)N1Cc2c(-c3noc(C4CC4)n3)ncn2-c2cccc(F)c21` gave a Ki [1] of 13 nM, a 36Cl- uptake [7] of 0.42 and a Ki [8] of 0.48 nM. The Activity [14] was “Active”, the Ki [11] was 0.51 nM and the [35S] TBPS shift [2] was 0.66. It also gave a Ki [3] of 0.17 nM and an ED50 [4] of 6.2 mg/kg.

For `CCNC(=O)N1Cc2c(-c3noc(C4CC4)n3)ncn2-c2ccccc21`, the ED50 [5] was > 30 mg/kg, the 36Cl- uptake [7] was 0.22 and the Ki [8] was 3.5 nM. The Activity [9] was “inactive”, the ED50 [15] was > 30 mg/kg and the Ki [12] was 4.5 nM. For the same compound, the Ki [17] was 15 nM, the [35S] TBPS shift [2] was 0.72 and the ED50 [16] was > 30 mg/kg. The ED50 [4] was 5.3 mg/kg.

In the case of `Cc1cccc2c1N(C(=O)N1CCOCC1)Cc1c(-c3noc(C4CC4)n3)ncn1-2`, the 36Cl- uptake [7] is reported as 0.7, the Ki [8] is reported as 4.6 nM and the Ki [11] is reported as 30 nM. For the same compound, the [35S] TBPS shift [2] was 0.51, the Ki [3] was 4.7 nM and the ED50 [4] was 5.2 mg/kg.

With `CCOC(=O)c1ncn2c1CN(C)C(=O)c1cc(N=[N+]=[N-])ccc1-2` [Ro-154513] the Ki [18] was 15 nM.

Work on `CC(=O)N1Cc2c(-c3noc(C4CC4)n3)ncn2-c2ccccc21` yielded a Ki [19] of 124 nM, a Ki [12] of 2.7 nM and a [35S] TBPS shift [2] of 0.94. For the same compound, the ED50 [4] was 35 mg/kg.

`CN1C(=O)CN=C(c2ccccc2)c2cc(Cl)ccc21` [DIAZEPAM] was tested, and the ED50 [5] was 0.54 mg/kg, the Ki [1] was > 7000 nM and the 36Cl- uptake [7] was 1. For the same compound, the Activity [20] was “Active”, the ED50 [16] was 0.86 mg/kg and the ED50 [4] was 0.5 mg/kg.
